Source: ChEMBL document CHEMBL4373749, “Design and Catalyzed Activation of Tak-242 Prodrugs for Localized Inhibition of TLR4-Induced Inflammation” (ACS Med Chem Lett, 2020)

Assays:
[1] = Stability of compound in phosphate buffered saline containing 5% DMSO at 0.01 mg/ml at pH 7.4 by HPLC analysis; type: physicochemical; settings: buffer
In short: (§1)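 Incubation at 37 °C in phosphate buffered saline, pH 7.4, containing 5% DMSO. Aqueous stability was followed over time.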

[2] = Stability of compound in phosphate buffered saline containing 5% DMSO assessed as compound remaining at 0.01 mg/ml at pH 7.4 measured after 1 day by HPLC analysis; type: physicochemical; settings: read-out: Stability; in short: as §1
[3] = target: T1, Oxygen-insensitive NAD(P)H nitroreductase (Escherichia coli K-12, UniProt P38489); test: Prodrug conversion in PBS containing 5% DMSO assessed as Escherichia coli nitroreductase-mediated activation by measuring increased consumption of prodrug at 0.01 mg/ml at pH 7.4 in presence of […] by HPLC analysis; settings: isolated protein
T1 sequence (P38489 whole entry): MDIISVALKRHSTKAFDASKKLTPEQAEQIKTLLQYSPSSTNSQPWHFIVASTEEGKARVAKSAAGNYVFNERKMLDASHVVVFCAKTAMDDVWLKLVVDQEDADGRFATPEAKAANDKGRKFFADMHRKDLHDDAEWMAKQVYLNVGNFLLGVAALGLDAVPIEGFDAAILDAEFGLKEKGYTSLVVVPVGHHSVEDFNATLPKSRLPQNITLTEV
In short: (§2)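 Nitroreductase from E. coli (2 units/mL) with NADPH (1 mg/mL) in PBS, pH 7.4, containing 5% DMSO. The reaction was monitored by HPLC.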

[4] = target: T1, Oxygen-insensitive NAD(P)H nitroreductase; test: Prodrug conversion in PBS containing 5% DMSO assessed as Escherichia coli nitroreductase-mediated activation by measuring release of ethyl (6R)-6-[(2-chloro-4-fluorophenyl)sulfamoyl]cyclohexene-1-carboxylate parent drug at 0.01 mg/ml at pH 7.4 in presence of […] by HPLC analysis; settings: isolated protein; in short: as §2
[5] = target: T1, Oxygen-insensitive NAD(P)H nitroreductase; test: Prodrug conversion in PBS containing 5% DMSO assessed as Escherichia coli nitroreductase-mediated activation by measuring reduced amine intermediate metabolite formation at 0.01 mg/ml at pH 7.4 in presence of […] by HPLC analysis; type: ADME; settings: isolated protein; in short: as §2
[6] = target: T2, Toll-like receptor 4 (Homo sapiens, UniProt O00206); test: Inhibition of human TLR4 expressed in HEK-Blue cells assessed as decrease in LPS-induced TLR4 response incubated for 1 hr followed by LPS stimulation and further incubated for 22 hrs by cell based reporter assay
[7] = target: T2, Toll-like receptor 4; test: Inhibition of human TLR4 expressed in HEK-Blue cells assessed as decrease in LPS-induced TLR4 response at 15 uM incubated for 1 hr followed by LPS stimulation and further incubated for 22 hrs by cell based reporter assay
In short: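 HEK TLR4 reporter cells exposed to compound across a concentration range, then stimulated with LPS. Read-out is optical density at 650 nm. Complete suppression was defined as the OD650 of cells given racemic reference inhibitor at 15 μM. IC50 values were derived from the concentration-response data.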

T2 sequence (O00206 whole entry): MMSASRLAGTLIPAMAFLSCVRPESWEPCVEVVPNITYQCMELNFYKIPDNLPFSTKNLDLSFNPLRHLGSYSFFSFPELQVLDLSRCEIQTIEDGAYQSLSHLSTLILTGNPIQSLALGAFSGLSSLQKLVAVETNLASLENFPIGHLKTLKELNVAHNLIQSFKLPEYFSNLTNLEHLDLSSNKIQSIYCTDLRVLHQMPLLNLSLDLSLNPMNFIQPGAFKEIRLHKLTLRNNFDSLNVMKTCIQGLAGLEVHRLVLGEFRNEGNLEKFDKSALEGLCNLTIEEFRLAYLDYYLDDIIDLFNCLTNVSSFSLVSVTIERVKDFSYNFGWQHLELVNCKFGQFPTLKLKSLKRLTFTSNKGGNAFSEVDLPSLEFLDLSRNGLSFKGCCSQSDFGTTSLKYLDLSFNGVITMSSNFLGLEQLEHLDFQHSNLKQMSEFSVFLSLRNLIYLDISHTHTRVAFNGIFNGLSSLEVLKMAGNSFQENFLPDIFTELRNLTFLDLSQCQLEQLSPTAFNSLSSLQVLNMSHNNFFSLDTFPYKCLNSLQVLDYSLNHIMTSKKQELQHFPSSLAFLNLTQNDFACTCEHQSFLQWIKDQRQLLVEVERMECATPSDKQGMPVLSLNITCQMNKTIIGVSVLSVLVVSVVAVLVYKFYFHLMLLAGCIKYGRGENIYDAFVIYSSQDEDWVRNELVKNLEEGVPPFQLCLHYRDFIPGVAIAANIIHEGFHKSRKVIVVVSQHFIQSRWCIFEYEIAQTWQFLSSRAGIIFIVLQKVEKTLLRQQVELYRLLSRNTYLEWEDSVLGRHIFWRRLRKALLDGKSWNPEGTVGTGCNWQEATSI

Structure (SMILES): CCOC(=O)C1=CCCCC1S(=O)(=O)N(C(=O)OCc1ccc([N+](=O)[O-])cc1)c1ccc(F)cc1Cl (racemic)
- Stability [1]: Unstable
- remaining at 24 h, 0.01 mg/ml [2]: 85%
- Drug metabolism [3]: Metabolite_Detected
- Drug metabolism [4]: Metabolite_Detected
- Drug metabolism [5]: Metabolite_Notdetected

Structure (SMILES): CCOC(=O)C1=CCCCC1S(=O)(=O)Nc1ccc(F)cc1Cl (racemic)
- IC50 [6]: 40 nM
- inhibition [7]: 100%

Structure (SMILES): C#CCN(c1ccc(F)cc1Cl)S(=O)(=O)C1CCCC=C1C(=O)OCC (racemic)
- Stability [1]: Stable

Structure (SMILES): CCOC(=O)C1=CCCCC1S(=O)(=O)N(Cc1ccc([N+](=O)[O-])cc1)c1ccc(F)cc1Cl (racemic)
- Stability [1]: Stable
- Drug metabolism [3]: Metabolite_Detected
- Drug metabolism [4]: Metabolite_Detected
- Drug metabolism [5]: Metabolite_Detected

Structure (SMILES): C#CCOC(=O)N(c1ccc(F)cc1Cl)S(=O)(=O)C1CCCC=C1C(=O)OCC (racemic)
- Stability [1]: Unstable
- remaining at 24 h, 0.01 mg/ml [2]: 25%
